Results published in ChEMBL document CHEMBL1146547, “Bulbinelonesides A-E, phenylanthraquinone glycosides from the roots of Bulbinella floribunda” (J Nat Prod, 2003).
Values after ≈ are worked out from the molar mass of the structure shown.

Legend:
[1] = Cytotoxicity against human HPC by MTT assay
Outline: (§1)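 Cells were grown in DMEM with 10% heat-inactivated FBS and penicillin/streptomycin under humidified 5% CO2. HPC came from premolar pulp explants and were used at passages 5–10. Cells were trypsinized, seeded at 6 × 10^3 to 1.2 × 10^4, incubated 24 h, washed with PBS, then exposed to compound for 24 h. MTT (0.2 mg/mL, 4 h) was added, cells were lysed in DMSO, and A540 was read. LD50 was taken from the dose-response curve.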

HSC-2 = experiment: Cytotoxicity against human HSC2 cells by MTT assay; assay type: functional, cell-based; outline: as §1

SMILES	IC50 [1] [mg/L]	IC50 (HSC-2) [mg/L]
COc1cc(O)c(-c2c(C)cc(O)c3c2C(=O)c2cccc(O)c2C3=O)c(O)c1C(C)=O [KNIPHOLONE]	> 120	33 (≈ 76 µM)
COc1cc(O[C@@H]2O[C@H](CO)[C@@H](O)[C@H](O)[C@H]2O)c(-c2c(C)cc(O)c3c2C(=O)c2cccc(O)c2C3=O)c(O)c1C(C)=O [BULBINELONESIDE A]	> 120	36 (≈ 60.3 µM)
COc1cc(O)c(C(C)=O)c(O)c1-c1c(C)cc(O)c2c1C(=O)c1cccc(O)c1C2=O	57 (≈ 131 µM)	25 (≈ 57.6 µM)
CC(=O)c1c(O)cc(O[C@@H]2OC[C@@H](O)[C@H](O)[C@H]2O)c(-c2c(C)cc(O)c3c2C(=O)c2cccc(O)c2C3=O)c1O [BULBINELONESIDE B]	> 120	56 (≈ 101 µM)
CC(=O)c1c(O[C@@H]2OC[C@@H](O)[C@H](O[C@@H]3O[C@H](CO)[C@@H](O)[C@H](O)[C@H]3O)[C@H]2O)cc(O)c(-c2c(C)cc(O)c3c2C(=O)c2cccc(O)c2C3=O)c1O [BULBINELONESIDE E]	> 120	> 120
CC(=O)c1c(O[C@@H]2O[C@H](CO)[C@@H](O)[C@H](O)[C@H]2O)cc(O)c(-c2c(C)cc(O)c3c2C(=O)c2cccc(O)c2C3=O)c1O [BULBINELONESIDE D]	> 120	> 120
CC(=O)c1c(O[C@@H]2OC[C@@H](O)[C@H](O)[C@H]2O)cc(O)c(-c2c(C)cc(O)c3c2C(=O)c2cccc(O)c2C3=O)c1O [BULBINELONESIDE C]	> 120	> 120
COc1cc([C@@H]2c3cc4c(cc3[C@@H](O[C@@H]3O[C@@H]5CO[C@@H](C)O[C@H]5[C@H](O)[C@H]3O)[C@H]3COC(=O)[C@H]23)OCO4)cc(OC)c1O [ETOPOSIDE]	> 120	24 (≈ 40.8 µM)
